Shown is part of a subset that was picked to be rich in hits.
Insulin prom act: TRM-6 insulin promoter activation. TRM-6 cells, insulin promoter eGFP reporter, imaging; plate-scaled: unstimulated 0, stimulated control 100. activation, % at 2 µM. hit rate 0.81% among 130,000. AID 1296;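 active = activation at 2 µM above a set limit, confirmed on inspection of the cell images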;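 also: share of cells whose green reporter signal exceeds an intensity cutoff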
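material = TRM-6 human fetal islet cells, insulin promoter–eGFP reporter | input = 1,000 TRM-6 cells seeded per well | benchmarks = stimulated versus unstimulated wells as plate controls | measured by = automated fluorescence imaging of paraformaldehyde-fixed, Hoechst-counterstained cells, green channel | schedule = compound exposure 48 h, 37 °C | reagent = tamoxifen at 0.75 µM added at seeding for reporter induction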
Starred values were filed as active, the others as inactive; + = active, no number; [ ] = remark or other dose.

SMILES	Insulin prom act
COC(=O)C1=C(C)NC(=S)NC1c1ccc(-c2cccc(Cl)c2)o1 (centres undefined)	0.0
Cc1ccc(SC(C)C(=O)Nc2ccccc2C(=O)N2CCOCC2)cc1 (centres undefined)	82.9*
CS(=O)(=O)N(CC(=O)Nc1ccccc1C(=O)N1CCOCC1)c1ccccc1	252.4
CC(=O)c1cccc(NC(=O)C2CCN(S(=O)(=O)c3ccccc3)CC2)c1	7.1
CCOC(=O)C(C)On1c(SC(C)C(=O)OCC)nc2ccccc2c1=O (centres undefined)	75.7*
COc1ccc(OC)c(C(=O)CSc2nnc(Cc3cccs3)n2CCc2ccccc2)c1	-2.8
Cc1ccccc1OCCCC(=O)Nc1ccc2c(c1)OCO2	-7.4
CN(C)c1ccc(/C=C/C=C2/SC(=S)N(c3ccccc3)C2=O)cc1	295.8*
N#Cc1c(NC(=O)C2CC(c3ccccc3O)=NO2)sc2c1CCC2 (centres undefined)	0.0
CC1CCN(CCc2nc3cc(NC(=O)NC4CCCCC4)ccc3n2C)CC1	7.7
CCOC(=O)C1CCCN(CCC(=O)Nc2cccc(C)c2)C1 (centres undefined)	7.1
COc1ccc(CCNC(=O)c2ccc3c(SCC(=O)O)c4c(nc3c2)CCCC4)cc1OC	-7.1
COc1cccc(C(=O)C2CCCN(Cc3cn(CC(N)=O)c4ccccc34)C2)c1 (centres undefined)	5.6
Cc1ccc(-n2c(Cn3nc(C(F)(F)F)cc3C)n[nH]c2=S)cc1	-7.1
COc1ccc(S(=O)(=O)N2CCOCC2)cc1NC(=O)CSc1nnc2ccccn12	0.0
Cc1onc(-c2ccccc2Cl)c1C(=O)Nc1ccccc1N1CCOCC1	81.2*
CCOC(=O)c1cccc(NC(=O)CSc2nnc(CNc3ccc(C)cc3)n2CC)c1	0.0
C[N+]12CCCCC1C(COC(=O)c1ccc3c(c1)OCO3)CCC2 (centres undefined)	-75.0
CC(/C=C/c1ccccc1)=N\NC(=O)CNC(=O)c1ccccc1Cl	-9.4
CCn1c(SCC(=O)N/N=C/c2cc(OC)c(O)c(OC)c2)nc2ccccc21	-2.7
CCN1C(=O)c2cccc3c(S(=O)(=O)Nc4ccccc4OC)ccc1c23	109.1
CC(C)OC(=O)CN1C(=O)S/C(=C/c2ccc(N3CCCCC3)o2)C1=O	170.3*
C=CCNC(=O)C1CCN(c2c([N+](=O)[O-])cc(C(F)(F)F)cc2[N+](=O)[O-])CC1	0.0
Cc1cccc(C(=O)NC(=S)N2CCc3ccccc3C2)c1	7.1
CSc1ccc(/C=N/NC(=O)c2ccc(O)cc2)cc1	-6.1
SMILES	Insulin prom act
O=C(CCn1cnc(-c2ccccc2)c1-c1ccccc1)N/N=C/c1ccccc1O	0.0
CC(Oc1ccccc1)C(=O)Nc1ccc(C(N)=O)cc1 (centres undefined)	174.2*
O=C(NCCc1nc2ccccc2[nH]1)/C(=C/c1ccco1)NC(=O)c1ccc(Br)o1	8.8
COc1ccc(C(=O)Nc2ccc([N+](=O)[O-])cn2)c(OC)c1	-8.8
Cc1ccc(CCC(=O)Nc2ccccc2F)s1	0.0
COc1ccc(-c2noc(CCC(=O)N3CCC(C)CC3)n2)cc1	113.3
COc1ccc(CC(=O)NNC(=O)CSc2nnc(Cc3ccc(OC)cc3)n2-c2ccccc2)cc1	-71.4
Cc1nc(N)c(C#N)c(-c2ccccc2)c1C	0.0
CCN1C(=O)/C(=C/C=C2/Sc3ccc4ccccc4c3N2CCO)SC1=S	178.6
O=C(c1ccco1)N1CCN(C(c2coc3ccc(Cl)cc3c2=O)c2nnnn2C2CCCC2)CC1 (centres undefined)	0.0
O=C(O)Cc1cc(C(=O)Nc2ccc(Br)cc2)sc1-c1ccccc1	-8.3
Cn1cnnc1SCC(=O)Nc1ccc(OCc2ccccc2)cc1	0.0
O=C(CN1CCSC1=NCc1ccccc1)c1ccccc1	0.0
CCCC(c1nnnn1C1CCCC1)N1CCN(C(=O)c2ccco2)CC1 (centres undefined)	180.6*
COc1ccc(Cc2nnc(SCC(=O)c3ccc(OC)cc3)o2)cc1	41.9
C=CCNC(=O)COc1ccc(N(C)S(=O)(=O)c2ccc(NC(C)=O)cc2)cc1	5.6
C/C(=N\NC(=O)c1c(C)nc2ccccn12)c1ccco1	-72.7
Cc1nn(Cc2c(F)c(F)c(F)c(F)c2F)c(C)c1NC(=O)c1c([N+](=O)[O-])c(C)nn1C	-9.9
CCn1nc(C(=O)Nc2nc3ccccc3[nH]2)c2ccccc2c1=O	107.7
COc1ccc(N2CCN(S(=O)(=O)c3ccc(Cl)s3)CC2)cc1	2.4
O=C(c1ccc([N+](=O)[O-])c(CS(=O)(=O)c2ccc(Cl)cc2)c1)N1CCCCC1	118.2
Cc1ccc(OC(=O)c2sc(Cl)nc2C)cc1C	6.7
CCCS(=O)(=O)c1c(S(=O)(=O)CCC)c2cc(-c3ccncc3)ccn2c1C(=O)OC	378.6*
Cc1cc(-c2ccccc2)n2nc(C)c(C#N)c2n1	-2.9
COc1ccc(-c2cnc(SCC(=O)Nc3ccc4c(c3)OCO4)n2Cc2ccco2)cc1	-5.7
SMILES	Insulin prom act
Cc1ccccc1NC(=O)C(C)O/N=C/c1cccc([N+](=O)[O-])c1 (centres undefined)	2.7
O=C(CCc1nc2ccccc2[nH]c1=O)OCC(=O)c1ccc(Cl)cc1	-3.4
Cc1ccc(NC(=O)CCC(=O)OCC(=O)c2ccc(-c3ccccc3)cc2)cc1	-24.2
COCCN(C(=O)CNC(=O)c1ccco1)C(C(=O)NC1CCCC1)c1cccs1 (centres undefined)	0.0
O=C1C2C3C=CC(C3)C2C(=O)N1/N=C/c1cn(Cc2ccccc2)c2ccccc12 (centres undefined)	-5.0
O=C(Nc1ccccc1O)c1cccc(S(=O)(=O)N2CCOCC2)c1	462.5*
CN(C)S(=O)(=O)c1cccc(NC(=O)Cn2cc(C(F)(F)F)cc(Cl)c2=O)c1	6.7
CC(C)C[C@@H]1NC(=O)[C@H](CO)NC(=O)c2cc([N+](=O)[O-])cc(I)c2OCC[C@@H](C(N)=O)NC1=O	-4.5
CC(=O)NC(=S)Nc1ccc(S(=O)(=O)Nc2nc(C)cc(C)n2)cc1	0.0
O=C(COC(=O)C1CC(O)CN1S(=O)(=O)c1ccc(Cl)cc1)c1cccc(Cl)c1 (centres undefined)	-6.7
CCC1CCCCN1CCCNC(=O)C1CCN(S(=O)(=O)N2CCCCC2)CC1 (centres undefined)	215.4*
CCOc1ccc(/C=N/Nc2nc(N3CCCC3)nc(N3CCCC3)n2)cc1OC	-5.7
Cc1c(NC(=O)CSc2nc3ccccc3n2C)c(=O)n(-c2ccccc2)n1C	6.7
O=C(N/N=C/c1ccc(Br)cc1)c1ccccc1-n1cccc1	5.9
Cn1c(SCC(=O)C(C)(C)C)nnc1-c1ccncc1	0.0
CCC(C)S(=O)(=O)c1snnc1C (centres undefined)	-8.3
COc1ccc(NC(=O)COC(=O)c2ccco2)c([N+](=O)[O-])c1	-9.1
COc1ccc(CSCC(=O)Nc2ccccc2SC)cc1	366.7*
CCN(CC)S(=O)(=O)c1ccc(N2CCOCC2)c(NS(=O)(=O)c2cc(C(C)(C)C)ccc2C)c1	2.7
CCN1CCc2c(sc(NC(=O)Nc3ccc(Cl)c(Cl)c3)c2C(N)=O)C1	207.7*
OCCN1CCN(CCCc2c3c(cc4c2CCC4)CCC3)CC1	182.8
O=C(CSc1ccc(-c2ccccc2)nn1)NCc1ccco1	443.8*
O=C(Nc1ccccc1N1CCOCC1)c1cc(-c2ccncc2)nc2ccccc12	235.7*
Cc1cc(C)c(S(=O)(=O)N2CCC(C(=O)NCc3ccc(Cl)cc3Cl)CC2)c(C)c1	-6.5
CC(C)OP(=O)(OC(C)C)C(C)NC(=O)Cc1ccccc1 (centres undefined)	-81.8
SMILES	Insulin prom act
CCCC(=O)NC(c1ccco1)c1c(O)ccc2ccccc12 (centres undefined)	133.3*
Cc1c(C#N)c2ccccc2n1CC(=O)NCC1CCCO1 (centres undefined)	7.1
CN(C)CCCOC(=O)c1ccccc1	326.7
Cc1ccnc(SCC(=O)O)n1	-3.2
CC(C)(C)N1CC2([N+](=O)[O-])CN(C(C)(C)C)CC([N+](=O)[O-])(C1)C2	0.0
O=C(c1ccc(COc2ccccc2Br)o1)N1CCN(c2ccccn2)CC1	2.9
CCN(CC)c1ccc(C=C2C(=O)OC(c3ccccc3)OC2=O)cc1 (centres undefined)	312.5*
CCN1CCN(S(=O)(=O)c2cc(C)c(OC)cc2C)CC1	-57.1
CC(C)CCNC(=O)Cc1ccc(Nc2nc(=S)[nH]c3ccccc23)cc1	0.0

High-throughput results (PubChem)
